Results from paper PMC6243397 (ACS Chemical Biology, 2018).
Where two headings read alike, the source gives them in different places. Values belong to the compound of their own block, whether it stands above or below them.

How the values were obtained:
[1] = Mouse liver microsome stability assay; type: in vitro ADME; conditions: percentage remaining relative to t0
[2] = Stability control without microsomes; type: physicochemical; conditions: microsomes replaced with PBS, percentage remaining relative to t0
[3] = Hydrolytic stability in PBS; type: physicochemical; conditions: pH 7.4, t1/2 in PBS, PBS pH 7.4, 37 °C
[4] = in vivo blood-brain barrier permeability; conditions: CD-1 IGS, mouse, brain and serum, iv, 25 mg/kg
[5] = Assessment of hematological toxicity; type: in vivo, mouse; conditions: single IV dose 125 mg/kg, 7 days post-treatment
Method in brief: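 Mice received a single IV dose of 125 mg/kg test compound. Whole blood was collected 7 days post-dose and a complete blood count run per mouse (total WBC, lymphocytes, neutrophils). Four mice per cohort; error is SEM. Groups were compared with control by two-tailed two-sample Student's t test assuming equal variance.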

U87 cells = assay: O6-methyldeoxyguanosine quantitation; type: cell-based, human; conditions: 100 or 1000 μM, 8 h
Method in brief: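 U87 cells were treated with 100 or 1000 μM test compound for 8 h. Genomic DNA was isolated, quantified and hydrolysed to deoxyribonucleosides. O6-methyldeoxyguanosine was quantitated by LC-MS/MS and expressed per 10 μg DNA.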

human GBM cell lines = assay: Panel of human GBM cell lines, viability; type: cell-based
[6] = cited from earlier work

Compound: CCN(CC)C(=O)c1ncn2c(=O)n(C)nnc12 [Compound 6]
stability (2 h, microsomes) [1]: 81 ± 1% | stability (2 h, no microsomes) [2]: 95 ± 2%

Compound: CCCCN(CCCC)C(=O)c1ncn2c(=O)n(C)nnc12 [Compound 7]
stability (2 h, microsomes) [1]: 1 ± 1% | stability (2 h, no microsomes) [2]: 98 ± 3%

half-life [3]: 40 h
Compound: Cc1ncn2c(=O)n(C)nnc12 [Compound 14]

Compound: Cn1nnc2c(Cl)ncn2c1=O [Compound 19]
stability (2 h, microsomes) [1]: 91 ± 3% | stability (2 h, no microsomes) [2]: 91 ± 1%

Compound: Cn1nnc2c(-c3ccccc3)ncn2c1=O [Compound 23]
stability (2 h, microsomes) [1]: 44 ± 2% | stability (2 h, no microsomes) [2]: 103 ± 5%

Compound: Cn1nnc2c(C(N)=O)ncn2c1=O [TMZ, temozolomide]
stability (2 h, microsomes) [1]: 87 ± 6% | stability (2 h, no microsomes) [2]: 86 ± 4% | Kp at 5 min [4]: 0.23 ± 0.03 | myelosuppression / white blood cell count [5]: white blood cell (WBC) depletion relative to control mice | concentration of O6-methylated deoxyguanosine (U87 cells): Dose dependent increases | IC50 (human GBM cell lines; read-out: IC50 in cell lines with negligible MGMT expression): ≤ 50 µM | IC50 (human GBM cell lines; read-out: IC50 in cell lines with significant MGMT expression): > 300 µM | half-life in humans ([6]; humans): ~2 h | half-life in vivo and in aqueous solutions in vitro ([6]; in vivo and in aqueous solutions in vitro): ~2 h
